Source: PubChem BioAssay
The source made the active and inactive calls.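 Rule for the calls, unless noted: active = viability loss from added drug above about 55%, and viability with drug at most 40%, in both replicates (limit read from the data, passing the limit was not always enough); inconclusive = both conditions met in only one replicate; inactive = neither replicate meets both conditions.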

Assays:
[1] = Her2 expression decrease, cell viability multiplex – SKBR3 breast tumor cells, AlphaScreen, ATP viability, primary screen (AID 461;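 active = Her2 level under about 52% in both replicate screens, with viability over 70% of control, limit read from the data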;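 for Her2 level: lower value means less Her2 protein in the cells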;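 for viability: percent of carrier control wells set as 100% viability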); settings: SKBR3 Her2 protein level, 18-24 h, measured here: SKBR3 viability, ATP luminescence, at 10 µM
[2] = molecular target: Receptor tyrosine-protein kinase erbB-2 (Homo sapiens) (UniProt P04626); assay: as above; settings: 18-24 h, at 10 µM, stronger effect = lower value
Receptor tyrosine-protein kinase erbB-2 (Homo sapiens), sequence (P04626 whole entry, looked up): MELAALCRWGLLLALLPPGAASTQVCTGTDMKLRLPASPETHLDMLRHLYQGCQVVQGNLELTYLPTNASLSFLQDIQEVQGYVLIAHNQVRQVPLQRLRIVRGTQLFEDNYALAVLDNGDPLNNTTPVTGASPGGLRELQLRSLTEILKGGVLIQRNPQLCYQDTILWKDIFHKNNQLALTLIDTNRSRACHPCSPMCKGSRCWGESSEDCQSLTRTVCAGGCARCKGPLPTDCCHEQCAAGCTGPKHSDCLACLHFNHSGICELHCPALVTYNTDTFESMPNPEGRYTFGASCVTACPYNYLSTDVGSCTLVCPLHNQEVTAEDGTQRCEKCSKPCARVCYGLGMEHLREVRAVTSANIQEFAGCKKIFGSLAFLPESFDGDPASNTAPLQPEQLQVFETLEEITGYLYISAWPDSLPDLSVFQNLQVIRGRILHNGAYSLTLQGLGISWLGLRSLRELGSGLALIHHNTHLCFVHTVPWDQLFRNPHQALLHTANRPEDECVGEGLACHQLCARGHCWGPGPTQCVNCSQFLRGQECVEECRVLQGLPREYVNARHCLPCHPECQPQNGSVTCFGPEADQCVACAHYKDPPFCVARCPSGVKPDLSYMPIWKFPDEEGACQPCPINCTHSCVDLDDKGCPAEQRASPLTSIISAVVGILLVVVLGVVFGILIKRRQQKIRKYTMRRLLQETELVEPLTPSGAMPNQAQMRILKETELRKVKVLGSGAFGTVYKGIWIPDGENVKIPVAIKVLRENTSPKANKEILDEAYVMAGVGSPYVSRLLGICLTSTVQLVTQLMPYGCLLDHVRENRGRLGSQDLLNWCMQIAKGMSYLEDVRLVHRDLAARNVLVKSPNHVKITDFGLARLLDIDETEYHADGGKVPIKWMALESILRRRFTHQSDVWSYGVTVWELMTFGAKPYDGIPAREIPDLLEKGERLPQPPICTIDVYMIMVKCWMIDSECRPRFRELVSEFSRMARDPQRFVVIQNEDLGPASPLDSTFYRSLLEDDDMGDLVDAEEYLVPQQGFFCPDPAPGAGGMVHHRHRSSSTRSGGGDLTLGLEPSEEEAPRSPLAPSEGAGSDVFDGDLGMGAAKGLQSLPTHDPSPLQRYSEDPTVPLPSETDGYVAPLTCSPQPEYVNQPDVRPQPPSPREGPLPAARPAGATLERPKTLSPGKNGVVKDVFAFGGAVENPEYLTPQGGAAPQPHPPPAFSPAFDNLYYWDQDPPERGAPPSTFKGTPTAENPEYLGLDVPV

[3] = reduced viability of SK-BR-3 breast cancer cells – cell-based, 24 h, human, pilot screen (AID 572;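 active = viability at or below 10% of carrier control in both of two separate runs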;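 note: compound exposure lasted between 18 and 24 h rather than exactly 24 h; 100% = carrier-treated control wells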); settings: SK-BR-3 viability, CellTiter-Glo luminescence, at 10 µM, stronger effect = lower value
[4] = HUVEC growth inhibition – cell-based, human, primary screen (AID 575;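 active = viability at or below 30% in both replicate assays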;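 note: 100% = median of untreated cell wells with 0.1% DMSO on each plate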); settings: HUVEC proliferation, CellTiter-Glo luminescence, 72 h; at 10 µM; stronger effect = lower value
Procedure, shortened: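 Assay system: primary human umbilical vein endothelial cells / Buffer or medium: endothelial basal medium with 2% FBS plus growth supplements / Compound dosing: one dose, 10 µM final, 0.1% DMSO / Timing: 72 h treatment at 37 °C / Signal: CTG luminescence / Benchmarks: 32 DMSO-only cell-control wells (high), 32 MePR drug-control wells (low) per plate / Plate: collagen-coated 384-well format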

[5] = H69AR cell proliferation blockers – human, duplicate replicates, primary screen (AID 580;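 active = viability at or under a set limit in both replicates, limit being median viability minus 3 SD, cut at about 48% in these data, passing the limit was not always enough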;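 note: 100% = mean luminescence of untreated wells and 0% = no signal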); settings: H69AR lung tumor cells viability, ATP luminescence, 72 h; at 10 µM; stronger effect = lower value
[6] = MRP1 drug-resistance reversers in H69AR cells – cell-based, doxorubicin co-treatment, pilot screen (AID 601); settings: CellTiter-Glo, 72 h, at 10 µM; for differential viability (reversal): stronger effect = higher value
[7] = yeast transport mutant growth inhibition pilot in 384-well plates, post-Golgi transport modulator project (AID 636; in the data active = inhibition above about 31%); settings: absorbance 615 nm, about 18 h, stronger effect = higher value
[8] = growth suppression of yeast trafficking mutant, preliminary HTS, modulators of trafficking downstream of Golgi apparatus project, 1536-format plate, OD 615 nm (AID 637; in the data active = inhibition above about 30%); settings: yeast transport mutant growth, absorbance 615 nm, 18 h; stronger effect = higher value
[9] = H69AR cells + 2 uM doxorubicin, measured here: viability with 2 uM doxorubicin, stronger effect = lower value
[10] = H69AR cells, compound alone cytotoxicity

| Structure (SMILES) | viability [1] [%] | Her2 level [2] | viability [3] | viability [4] | viability [5] | differential viability (reversal) ([6]; H69AR cells + 2 uM doxorubicin) | viability [6, 9] [%] | viability [6, 10] [%] | inhibition [7] | inhibition [8] |
| --- | --- | --- | --- | --- | --- | --- | --- | --- | --- | --- |
| CS(=O)(=O)N1CCc2cc(C(=O)N3CCCCC3)ccc21 | 89.5 | 89% (inactive) | 89.5% (inactive) | 99.8% (inactive) | 96.6% (inactive) | 8.06% (inactive) | 88.5 | 96.6 | -3.42% (inactive) | 1.75% (inactive) |
| Cc1oc(-c2ccccc2F)nc1CS(=O)(=O)CC(=O)N1CCCCCC1 | 99 | 108% (inactive) | 99% (inactive) | 101% (inactive) | 100% (inactive) | 13.4% (inactive) | 87.1 | 100 | 1.07% (inactive) | -3.28% (inactive) |
| CC1(C)CC(=O)C(C=Nc2ccncc2)=C(O)C1 | 96.5 | 93% (inactive) | 96.5% (inactive) | 92.2% (inactive) | 106% (inactive) | 7.13% (inactive) | 99.3 | 106 | -4.19% (inactive) | -7.62% (inactive) |
| Cc1cccc2cc(C#N)c(NCCNC(=O)NC3CCCCC3)nc12 | 97.5 | 84.5% (inactive) | 97.5% (inactive) | 48.3% (inactive) | 75.1% (inactive) | -7.59% (inactive) | 82.7 | 75.1 | -2.37% (inactive) | -3.45% (inactive) |
| COc1ccc(N(CC(=O)N2CCCCC2)S(=O)(=O)c2ccccc2)c(OC)c1 | 91 | 94.5% (inactive) | 91% (inactive) | 91.9% (inactive) | 86.5% (inactive) | -2.6% (inactive) | 89.1 | 86.5 | -1.03% (inactive) | -3.83% (inactive) |
| O=C1NCC(COCc2ccccc2)O1 (stereo not given) | 110 | 96% (inactive) | 110% (inactive) | 103% (inactive) | 108% (inactive) | 18.5% (inactive) | 89.4 | 108 | -5.6% (inactive) | 0% (inactive) |
| Fc1ccc(-c2cnc[nH]2)cc1 | 98.5 | 99.5% (inactive) | 98.5% (inactive) | 80.8% (inactive) | 96.7% (inactive) | 6.2% (inactive) | 90.4 | 96.7 | 1.32% (inactive) | -8.55% (inactive) |
| C=CCSc1nc2c(c(=O)[nH]c(=O)n2C)n1CC | 78.5 | 74% (inactive) | 78.5% (inactive) | 85.7% (inactive) | 93.2% (inactive) | 7.82% (inactive) | 85.3 | 93.2 | -5.54% (inactive) | -3.11% (inactive) |
| COc1ccc(S(=O)(=O)NCc2ccc(C(=O)O)cc2)cc1 | 102 | 99% (inactive) | 102% (inactive) | 107% (inactive) | 95.8% (inactive) | -10.6% (inactive) | 106 | 95.8 | -3.77% (inactive) | -3.33% (inactive) |
| CC(C)(C)OC(=O)N1CCOCCOCCN(C(=O)OC(C)(C)C)CCOCCOCC1 | 97.5 | 112% (inactive) | 97.5% (inactive) | 83% (inactive) | 93.4% (inactive) | -2.94% (inactive) | 96.4 | 93.4 | -3.16% (inactive) | 5.74% (inactive) |
| COc1cccc(-n2c(C)nc3c(cnn3-c3ccc(Cl)cc3)c2=O)c1 | 92.5 | 86% (inactive) | 92.5% (inactive) | 79.8% (inactive) | 76.3% (inactive) | -1.66% (inactive) | 78 | 76.3 | -4.47% (inactive) | 4.19% (inactive) |
| COc1cc(/C=N/n2c(C)nnc2C)cc(OC)c1OC | 104 | 95% (inactive) | 104% (inactive) | 105% (inactive) | 103% (inactive) | 19.3% (inactive) | 83.6 | 103 | -0.53% (inactive) | 5.74% (inactive) |
| C=CCN(CC=C)C(=O)CN1C(=O)c2ccccc2C1=O | 125 | 89.5% (inactive) | 125% (inactive) | 97.5% (inactive) | 92.2% (inactive) | 0.065% (inactive) | 92.1 | 92.2 | 0% (inactive) | 1.13% (inactive) |
| COC(=O)c1cc(=O)n2c(-c3ccc(OC)cc3)csc2n1 | 110 | 97.5% (inactive) | 110% (inactive) | 96.2% (inactive) | 92.6% (inactive) | 10.6% (inactive) | 82.1 | 92.6 | -4.8% (inactive) | -0.16% (inactive) |
| O=C(O)c1ccccc1C(=O)Nc1ccccc1 | 121 | 124% (inactive) | 121% (inactive) | 103% (inactive) | 105% (inactive) | 12.1% (inactive) | 92.8 | 105 | -6.97% (inactive) | -2.13% (inactive) |
| O=C(CN(Cc1ccc(F)cc1)C(=O)Cn1nnc2ccccc21)NCC1CCCO1 (stereo not given) | 110 | 90.5% (inactive) | 110% (inactive) | 118% (inactive) | 90.3% (inactive) | 4.51% (inactive) | 85.8 | 90.3 | 0.13% (inactive) | -1.64% (inactive) |
| COc1ccccc1NC(=O)CSc1nnc(-c2ccncc2)o1 | 108 | 96% (inactive) | 108% (inactive) | 111% (inactive) | 93.8% (inactive) | 2.67% (inactive) | 91.2 | 93.8 | 0.91% (inactive) | -4.33% (inactive) |
| CCCCN(CC)S(=O)(=O)N1CCC(C(=O)NCc2ccc(F)cc2)CC1 | 97 | 113% (inactive) | 97% (inactive) | 109% (inactive) | 101% (inactive) | 0.67% (inactive) | 101 | 101 | -4.34% (inactive) | 2.62% (inactive) |
| CCOc1cc2oc(=O)c3c(c2cc1Cl)CCC3 | 106 | 96% (inactive) | 106% (inactive) | 102% (inactive) | 85.6% (inactive) | 8.13% (inactive) | 77.5 | 85.6 | -3.84% (inactive) | 2.38% (inactive) |
| CC1=C(C(=O)OC(C)C)C(C2CC=CCC2)NC(=O)N1 (stereo not given) | 95.5 | 113% (inactive) | 95.5% (inactive) | 98.5% (inactive) | 87.3% (inactive) | -1.42% (inactive) | 88.7 | 87.3 | 0.77% (inactive) | -10.7% (inactive) |
| Cc1cc(=O)[nH]c(S/C=C/c2ccccc2)n1 | 91.5 | 95% (inactive) | 91.5% (inactive) | 77% (inactive) | 79.9% (inactive) | 0.47% (inactive) | 79.4 | 79.9 | -3.12% (inactive) | -2.86% (inactive) |
| COc1ccc(-c2nc(SC)n(S(=O)(=O)c3ccccc3)n2)cc1 | 80 | 114% (inactive) | 80% (inactive) | 86.1% (inactive) | 98.1% (inactive) | 17.5% (inactive) | 80.6 | 98.1 | 1.73% (inactive) | -10.8% (inactive) |
| CC(NC(=O)c1ccc2c(c1)OCO2)C(c1cccs1)N1CCOCC1 (stereo not given) | 97.5 | 82.5% (inactive) | 97.5% (inactive) | 106% (inactive) | 105% (inactive) | 13.5% (inactive) | 91.1 | 105 | -4.81% (inactive) | -0.95% (inactive) |
| COc1cc(C(Nc2ccc3c(c2)OCO3)C(=O)NC2CCCCC2)cc(OC)c1OC (stereo not given) | 74.5 | 75% (inactive) | 74.5% (inactive) | 94.2% (inactive) | 93% (inactive) | -6.39% (inactive) | 99.4 | 93 | -4.32% (inactive) | 7.94% (inactive) |
| CCCCOc1ccc(-c2nnn(C(C)(C)C(=O)OC)n2)cc1 | 96 | 107% (inactive) | 96% (inactive) | 86% (inactive) | 92.2% (inactive) | -7.05% (inactive) | 99.3 | 92.2 | -0.91% (inactive) | -4.29% (inactive) |
| Cc1ccc2c(c1)CCCN2C(=O)C1CCCO1 (stereo not given) | 101 | 100% (inactive) | 101% (inactive) | 99.3% (inactive) | 108% (inactive) | 14.6% (inactive) | 93.3 | 108 | -1.97% (inactive) | -6.83% (inactive) |
| COc1ccccc1C(=O)NC(C)C(c1cccs1)N1CCN(C)CC1 (stereo not given) | 103 | 149% (inactive) | 103% (inactive) | 78.9% (inactive) | 91.1% (inactive) | -0.4% (inactive) | 91.5 | 91.1 | 1.58% (inactive) | -6.67% (inactive) |
| CC(C)(C)NC(=O)COC(=O)c1snc(C(=O)NC2CCCCC2)c1N | 86 | 75% (inactive) | 86% (inactive) | 51.9% (inactive) | 101% (inactive) | 12.7% (inactive) | 88.1 | 101 | -0.95% (inactive) | 1.59% (inactive) |
| COCCCNC(=O)CSc1nc2ccc(N3CCOCC3)cc2c(=O)n1CCc1ccccc1 | 104 | 87% (inactive) | 104% (inactive) | 70.3% (inactive) | 94.9% (inactive) | -5.04% (inactive) | 99.9 | 94.9 | -2.73% (inactive) | -0.48% (inactive) |
